From ChEMBL document CHEMBL1152902, “Synthesis, antifungal activities and 3D-QSAR study of N-(5-substituted-1,3,4-thiadiazol-2-yl)cyclopropanecarboxamides” (2009)

Columns and labels:
Format in all cases: functional
Fusarium oxysporum = assay: Antifungal activity against Fusarium oxysporum at 500 ug/ml relative to control
Method in brief: (§1)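 Pot culture test run as in the cited reference, with series compounds screened against five fungi: S. sclerotiorum (Lib.) de Bary, R. solani, F. oxysporum, C. cassiicola and B. cinerea. Culture plates were held at (24 ±1) °C. Commercial fungicides (dimehachlon, jinggangmycin, thiophanate methyl, chlorothalonil, pyrimethanil) served as controls under the same conditions.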

Rhizoctonia solani = assay: Antifungal activity against Rhizoctonia solani at 500 ug/ml relative to control; method in brief: as §1
Sclerotinia sclerotiorum = assay: Antifungal activity against Sclerotinia sclerotiorum (Lib.) de Bary at 500 ug/ml relative to control; method in brief: as §1
Corynespora cassiicola = assay: Antifungal activity against Corynespora cassiicola at 500 ug/ml relative to control; method in brief: as §1
Botrytis cinerea = assay: Antifungal activity against Botrytis cinerea at 500 ug/ml relative to control; method in brief: as §1

Structure (SMILES)	inhibition at 500 µg/mL (Fusarium oxysporum) [%]	inhibition at 500 µg/mL (Rhizoctonia solani) [%]	inhibition at 500 µg/mL (Sclerotinia sclerotiorum) [%]	inhibition at 500 µg/mL (Corynespora cassiicola) [%]	inhibition at 500 µg/mL (Botrytis cinerea) [%]
CCCc1nnc(NC(=O)C2CC2)s1	1	35	40	46.6	57.9
Cc1cccc(-c2nnc(NC(=O)C3CC3)s2)c1	11	39	20	8.38	90.7
CCc1nnc(NC(=O)C2CC2)s1	10	23	51.7	49.7	32.1
COC(=O)NC(=S)Nc1ccccc1NC(=S)NC(=O)OC [THIOPHANATE METHYL]	97	–	–	–	–
CC(C)c1nnc(NC(=O)C2CC2)s1	20	11	47.7	29.3	42
O=C(Nc1nnc(-c2ccc(Cl)cc2)s1)C1CC1	28	62	23.9	19.7	13.5
Cc1ccccc1-c1nnc(NC(=O)C2CC2)s1	21	36	37.5	50.8	75.1
O=C1CCC(=O)N1c1cc(Cl)cc(Cl)c1 [DIMETHACHLON]	–	–	96.7	–	–
O=C(Nc1nncs1)C1CC1	17	37	24	22.5	83.7
Cc1nnc(NC(=O)C2CC2)s1	84	5	23	52.4	67.5
Cc1cc(C)nc(Nc2ccccc2)n1 [PYRIMETHANIL]	–	–	–	–	99.2
CCCCc1nnc(NC(=O)C2CC2)s1	2	44	10.3	21.9	26
O=C(Nc1nnc(-c2ccccc2Cl)s1)C1CC1	91	44	25.5	21.4	35.1
O=C(Nc1nnc(-c2ccccc2F)s1)C1CC1	84	5	23	68.3	67.5
O=C(Nc1nnc(-c2ccc([N+](=O)[O-])cc2)s1)C1CC1	13	16	43.1	18.6	30.3
N#Cc1c(Cl)c(Cl)c(Cl)c(C#N)c1Cl [CHLOROTHALONIL]	–	–	–	86.4	–
COc1ccc(-c2nnc(NC(=O)C3CC3)s2)cc1	12	-9	33	33.3	79.4
O=C(Nc1nnc(-c2ccccc2)s1)C1CC1	16	9	24	17.4	80.5
O=C(Nc1nnc(C2CC2)s1)C1CC1	37	21	26.7	13.3	66.6
